The values that follow come from ChEMBL document CHEMBL1240416, “Synthesis, structure and DNA cleavage studies of coumarin analogues of tetrahydroisoquinoline and protoberberine alkaloids” (Eur J Med Chem, 2010).

Common to all, as to assay type: nucleic-acid assay
Test [1] has as its system Nucleic Acid. Briefly: Induction of Staphylococcus aureus 6538 DNA cleavage after 2 hrs by agarose gel electrophoresis. The essentials: (§1)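 Genomic DNA was isolated from cultures grown at 37 °C (E. coli and S. aureus in nutrient broth for 24 h; A. niger in potato dextrose broth for 48 h). Extraction used Tris/EDTA/SDS lysis, phenol at 55 °C, chloroform:isoamyl alcohol and ethanol precipitation. DNA was incubated 2 h at 37 °C with compound from a 1 mg/mL DMF stock, then run on agarose in TAE at 50 V for about 30 min against marker and untreated-DNA lanes.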

For test [2], the system named is Nucleic Acid. Briefly: Induction of Escherichia coli ATCC 35218 DNA cleavage after 2 hrs by agarose gel electrophoresis. A digest of the protocol:
as §1

Test [3] has as its system Nucleic Acid. Briefly: Induction of Aspergillus niger DNA cleavage after 2 hrs by agarose gel electrophoresis. A digest of the protocol:
as §1

Each structure is given as a SMILES string. Calls of active or inactive are those of the source. The rule behind the calls is not given here.

Regarding `Cc1ccc2c3c(c(=O)oc2c1)CN1CCc2ccccc2C1C3` (stereo unspecified), the result with Nucleic Acid [1], in the test with Nucleic Acid [2] and in the test with Nucleic Acid [3] was inactive.
For the molecule `O=c1oc2c(ccc3ccccc32)c2c1CN1CCc3ccccc3C1C2` (stereo unspecified), the outcome in the test on Nucleic Acid [1] and in the test on Nucleic Acid [3] was Active. The outcome with Nucleic Acid [2] was inactive.
For the molecule `COc1cc2c(cc1OC)C1Cc3c(c(=O)oc4cc(C)ccc34)CN1CC2` (stereo unspecified), the outcome in the test with Nucleic Acid [1], in the test on Nucleic Acid [2] and in the test on Nucleic Acid [3] was inactive.
Regarding `O=c1cc(CC2NCCc3ccccc32)c2ccc3ccccc3c2o1` (stereo unspecified), the result with Nucleic Acid [1] and with Nucleic Acid [3] was Active. Further, in the test with Nucleic Acid [2], the outcome was inactive.
`COc1cc2c(cc1OC)C1Cc3c(c(=O)oc4c3ccc3ccccc34)CN1CC2` (stereo unspecified): the result in the test with Nucleic Acid [1] and in the test with Nucleic Acid [3] was Active. For the same molecule, in the test on Nucleic Acid [2], the result was inactive.
With `COc1cc2c(cc1OC)C(Cc1cc(=O)oc3c1ccc1ccccc13)NCC2` (stereo unspecified), the result in the test on Nucleic Acid [1] and in the test on Nucleic Acid [3] was Active. The outcome with Nucleic Acid [2] was inactive.
In the case of `Cc1ccc2c(CC3NCCc4ccccc43)cc(=O)oc2c1` (stereo unspecified), the result in the test with Nucleic Acid [1], in the test on Nucleic Acid [2] and in the test on Nucleic Acid [3] was inactive.
Turning to `COc1cc2c(cc1OC)C(Cc1cc(=O)oc3cc(C)ccc13)NCC2` (stereo unspecified), the result with Nucleic Acid [1], with Nucleic Acid [2] and in the test on Nucleic Acid [3] was inactive.
As to `Cc1ccc2oc(=O)cc(CC3NCCc4ccccc43)c2c1` (stereo unspecified), the outcome in the test with Nucleic Acid [1], with Nucleic Acid [2] and with Nucleic Acid [3] was inactive.
As to `COc1cc2c(cc1OC)C(Cc1cc(=O)oc3ccc(C)cc13)NCC2` (stereo unspecified), the result with Nucleic Acid [1], in the test on Nucleic Acid [2] and in the test on Nucleic Acid [3] was inactive.
Take `Cc1ccc2oc(=O)c3c(c2c1)CC1c2ccccc2CCN1C3` (stereo unspecified): the outcome in the test on Nucleic Acid [1], with Nucleic Acid [2] and in the test on Nucleic Acid [3] was inactive.
Turning to `COc1cc2c(cc1OC)C1Cc3c(c(=O)oc4ccc(C)cc34)CN1CC2` (stereo unspecified), the outcome in the test with Nucleic Acid [1], in the test on Nucleic Acid [2] and in the test on Nucleic Acid [3] was inactive.
